Structures can show the parent of a compound that is named as a salt. Active and inactive are the calls of the source. No cut-off for these calls is given here.
How the values were obtained:
[1] = test system: HT-1080; experiment: Cytotoxicity against human HT-1080 cells assessed as reduction in cell viability incubated for 72 hrs by MTT assay; format: functional, cell-based; details: HT-1080, 72 h
Procedure, shortened: (§1)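 Cancer lines (MDA-MB-231, HT-1080, PC-3) were grown in DMEM with 10% FBS and penicillin/streptomycin at 37 °C in 5% CO₂. About 5000 cells/well adhered overnight, then serial compound dilutions were added for 72 h, with matching DMSO dilutions (0.5–0.0008% v/v) as controls. MTT (1 mg/ml final, serum-free phenol-red-free DMEM) ran 4 h, was solubilised in 2-propanol, and OD read at 550 nm (ref 690). IC50 is the concentration halving OD versus untreated, mean of three independent experiments.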

[2] = test system: MDA-MB-231; experiment: Cytotoxicity against human MDA-MB-231 cells assessed as reduction in cell viability incubated for 72 hrs by MTT assay; format: functional, cell-based; details: MDA-MB-231, 72 h; procedure, shortened: as §1
[3] = test system: PC-3; experiment: Cytotoxicity against human PC-3 cells assessed as reduction in cell viability incubated for 72 hrs by MTT assay; format: functional, cell-based; details: PC-3, 72 h; procedure, shortened: as §1
[4] = test system: HT-1080; experiment: Induction of cell cycle arrest in human HT1080 cells assessed as accumulation at sub-diploid phase at 2 uM incubated for 24 hrs by RNase/PI staining based flow cytometric analysis (reference value: 5.36 %); format: functional
[5] = molecular target: RAC-alpha serine/threonine-protein kinase (Homo sapiens) (UniProt P31749); experiment: Inhibition of AKT phosphorylation at Ser473 residue in human HT-1080 cells at 20 uM after 15 mins by Western blotting analysis
Chain of RAC-alpha serine/threonine-protein kinase (Homo sapiens) (P31749 whole entry): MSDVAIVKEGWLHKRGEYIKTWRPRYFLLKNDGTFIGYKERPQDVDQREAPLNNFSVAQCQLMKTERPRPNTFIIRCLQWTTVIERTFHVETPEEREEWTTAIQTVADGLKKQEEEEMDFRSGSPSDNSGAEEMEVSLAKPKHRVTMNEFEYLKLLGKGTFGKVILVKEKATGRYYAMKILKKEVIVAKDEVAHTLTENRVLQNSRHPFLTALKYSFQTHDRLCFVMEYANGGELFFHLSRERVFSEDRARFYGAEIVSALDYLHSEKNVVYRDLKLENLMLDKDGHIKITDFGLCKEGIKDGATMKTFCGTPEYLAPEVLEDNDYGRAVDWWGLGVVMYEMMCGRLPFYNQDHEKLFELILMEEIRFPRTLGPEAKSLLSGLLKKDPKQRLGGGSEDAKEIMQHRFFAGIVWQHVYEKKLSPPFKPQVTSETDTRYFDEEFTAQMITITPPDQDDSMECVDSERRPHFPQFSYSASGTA

[6] = test system: AG1523; experiment: Cytotoxicity against human AG01523 cells assessed as reduction in cell viability incubated for 72 hrs by MTT assay; format: cell-based; details: AG1523, 72 h
[7] = test system: HT-1080; experiment: Inhibition of ERK phosphorylation in human HT-1080 cells at 20 uM after 15 mins by Western blotting analysis
[8] = test system: HT-1080; experiment: Induction of cell cycle arrest in human HT1080 cells assessed as accumulation at G0/G1 phase at 2 uM incubated for 24 hrs by RNase/PI staining based flow cytometric analysis (reference value: 32.86 %); format: functional
[9] = test system: HT-1080; experiment: Induction of cell cycle arrest in human HT1080 cells assessed as accumulation at S phase at 2 uM incubated for 24 hrs by RNase/PI staining based flow cytometric analysis (reference value: 19.59 %); format: functional
[10] = test system: HT-1080; experiment: Induction of cell cycle arrest in human HT1080 cells assessed as accumulation at G2/M phase at 2 uM incubated for 24 hrs by RNase/PI staining based flow cytometric analysis (reference value: 47.55 %); format: functional
[11] = test system: HT-1080; experiment: Induction of apoptosis in human HT-1080 cells assessed as increase in PARP cleavage at 2 uM after 24 hrs by Western blotting analysis

SMILES	IC50 [1]	IC50 [2]	IC50 [3]	other results
COc1ccc(Cn2cc3cc(C(=N)Nc4cccc(C(F)(F)F)c4)ncc3n2)cc1	13 µM	15.5 µM	12.8 µM	–
COc1ccc(Cn2nc(-c3ccccc3)c3cc(C(=N)Nc4cccc(C(F)(F)F)c4)nc(Nc4cc(OC)c(OC)c(OC)c4)c32)cc1	–	> 50 µM	–	–
COc1ccc(Cn2ncc3cc(C(=N)Nc4ccc(N5CCN(C)CC5)cc4)ncc32)cc1	5.3 µM	5.7 µM	6.1 µM	–
N=C(Nc1cccc(C(F)(F)F)c1)c1cc2cn[nH]c2cn1	36.5 µM	> 50 µM	> 50 µM	–
COc1ccc(Cn2nc(-c3ccccc3)c3cc(C(=N)Nc4ccc(N5CCN(C)CC5)cc4)nc(N4CCOCC4)c32)cc1	0.7 µM	1.13 µM	4.58 µM	Percent of cells in sub-diploid (sub-G1) phase [4]: 21.09%; inhibition ([5]; time 15.0 mins): 100%; IC50 [6]: 2.19 µM; inhibition [7]: Active; Percentage of cells in G0/G1 phase [8]: 34.31%; Activity [9]: 34.21%; Activity [10]: 31.48%; Activity [11]: Active
N=C(Nc1ccccc1)c1cc2c(-c3ccccc3)n[nH]c2c(N2CCOCC2)n1	4.8 µM	6.8 µM	6.8 µM	–
N=C(Nc1ccccc1)c1cc2c(-c3ccccc3)n[nH]c2cn1	22 µM	11 µM	23 µM	–
N=C(Nc1cccc(C(F)(F)F)c1)c1cc2c(-c3ccccc3)n[nH]c2cn1	24.6 µM	22.3 µM	19.9 µM	–
CN1CCN(c2ccc(NC(=N)c3cc4cnn(C)c4cn3)cc2)CC1	24 µM	30.2 µM	32.3 µM	–
CN1CCN(c2ccc(NC(=N)c3cc4c(-c5ccccc5)n[nH]c4cn3)cc2)CC1	11.4 µM	15.9 µM	17.1 µM	–
Cn1cc2cc(C(=N)Nc3cccc(C(F)(F)F)c3)ncc2n1	–	> 50 µM	–	–
N=C(Nc1cccc(C(F)(F)F)c1)c1cc2c(-c3ccccc3)n[nH]c2c(N2CCOCC2)n1	6.8 µM	13.3 µM	17.3 µM	–
COc1ccc(Cn2cc3cc(C(=N)Nc4ccccc4)ncc3n2)cc1	1.13 µM	1.52 µM	2.04 µM	Percent of cells in sub-diploid (sub-G1) phase [4]: 24.06%; IC50 [6]: 32.4 µM; inhibition [7]: inactive; Percentage of cells in G0/G1 phase [8]: 56.57%; Activity [9]: 7.35%; Activity [10]: 36.07%; Activity [11]: Active
COc1ccc(Cn2ncc3cc(C(=N)Nc4ccccc4)ncc32)cc1	25.7 µM	34.7 µM	36 µM	–
CN1CCN(c2ccc(NC(=N)c3cc4cn(C)nc4cn3)cc2)CC1	21 µM	20.5 µM	24.8 µM	–
COc1ccc(Cn2nc(-c3ccccc3)c3cc(C(=N)Nc4cccc(C(F)(F)F)c4)nc(NC4CCCCC4)c32)cc1	–	> 50 µM	–	–
COc1cc(Nc2nc(C(=N)Nc3ccccc3)cc3c(-c4ccccc4)n[nH]c23)cc(OC)c1OC	3.9 µM	4.5 µM	5.8 µM	–
COc1ccc(Cn2nc(-c3ccccc3)c3cc(C(=N)Nc4ccc(N5CCN(C)CC5)cc4)nc(NC4CCCCC4)c32)cc1	0.64 µM	1.29 µM	3.54 µM	Percent of cells in sub-diploid (sub-G1) phase [4]: 14.34%; IC50 [6]: 3.33 µM; inhibition [7]: Active; Percentage of cells in G0/G1 phase [8]: 38.53%; Activity [9]: 12.9%; Activity [10]: 48.57%; Activity [11]: Active
COc1ccc(Cn2nc(-c3ccccc3)c3cc(C(=N)Nc4ccccc4)nc(NC4CCCCC4)c32)cc1	3.4 µM	3.4 µM	1.1 µM	inhibition ([5]; time 15.0 min): inactive; IC50 [6]: 26.8 µM
Cn1cc2cc(C(=N)Nc3ccccc3)ncc2n1	–	> 50 µM	–	–

SMILES	IC50 [1]	IC50 [2]	IC50 [3]	other results
Cn1ncc2cc(C(=N)Nc3cccc(C(F)(F)F)c3)ncc21	33.8 µM	> 50 µM	> 50 µM	–
CN1CCN(c2ccc(NC(=N)c3cc4c(-c5ccccc5)n[nH]c4c(N4CCOCC4)n3)cc2)CC1	5.6 µM	3.9 µM	8.3 µM	–
COc1ccc(Cn2nc(-c3ccccc3)c3cc(C(=N)Nc4cccc(C(F)(F)F)c4)nc(N4CCOCC4)c32)cc1	–	> 50 µM	–	–
Cn1nc(-c2ccccc2)c2cc(C(=N)Nc3ccccc3)ncc21	17.4 µM	11.1 µM	17.3 µM	–
N=C(Nc1cccc(C(F)(F)F)c1)c1cc2c(-c3ccccc3)n[nH]c2c(NC2CCCCC2)n1	21.2 µM	24.6 µM	25 µM	–
COc1ccc(Cn2nc(-c3ccccc3)c3cc(C(=N)Nc4ccccc4)nc(Nc4cc(OC)c(OC)c(OC)c4)c32)cc1	11.1 µM	42.1 µM	> 50 µM	–
COc1ccc(Cn2cc3cc(C(=N)Nc4ccc(N5CCN(C)CC5)cc4)ncc3n2)cc1	3.2 µM	8 µM	9.9 µM	–
COc1ccc(Cn2ncc3cc(C(=N)Nc4cccc(C(F)(F)F)c4)ncc32)cc1	24.9 µM	29.8 µM	27.6 µM	–
Cn1ncc2cc(C(=N)Nc3ccccc3)ncc21	–	> 50 µM	–	–
CN1CCN(c2ccc(NC(=N)c3cc4c(-c5ccccc5)nn(C)c4cn3)cc2)CC1	1.4 µM	4.9 µM	5.9 µM	IC50 [6]: 10.4 µM
COc1cc(Nc2nc(C(=N)Nc3ccc(N4CCN(C)CC4)cc3)cc3c(-c4ccccc4)n[nH]c23)cc(OC)c1OC	3.4 µM	4.6 µM	4.3 µM	–
CN1CCN(c2ccc(NC(=N)c3cc4cn[nH]c4cn3)cc2)CC1	31.3 µM	47.5 µM	45.4 µM	–
COc1ccc(Cn2nc(-c3ccccc3)c3cc(C(=N)Nc4ccccc4)nc(N4CCOCC4)c32)cc1	6.2 µM	21.2 µM	16.4 µM	–
Cn1nc(-c2ccccc2)c2cc(C(=N)Nc3cccc(C(F)(F)F)c3)ncc21	17.8 µM	21.4 µM	20.9 µM	–
COc1ccc(Cn2nc(-c3ccccc3)c3cc(C(=N)Nc4cccc(C(F)(F)F)c4)ncc32)cc1	46.7 µM	> 50 µM	> 50 µM	–
N=C(Nc1ccccc1)c1cc2cn[nH]c2cn1	–	> 50 µM	–	–
COc1cc(Nc2nc(C(=N)Nc3cccc(C(F)(F)F)c3)cc3c(-c4ccccc4)n[nH]c23)cc(OC)c1OC	6.7 µM	7.6 µM	13.9 µM	–
COc1cccc2c1C(=O)c1c(O)c3c(c(O)c1C2=O)C[C@@](O)(C(=O)CO)C[C@@H]3O[C@H]1C[C@H](N)[C@H](O)[C@H](C)O1 [DOXORUBICIN HYDROCHLORIDE]	0.008 µM	0.19 µM	0.38 µM	IC50 [6]: 0.4 µM
COc1ccc(Cn2nc(-c3ccccc3)c3cc(C(=N)Nc4ccccc4)ncc32)cc1	4.7 µM	5.4 µM	6.3 µM	–

Reference: ChEMBL document CHEMBL4819061, “New bioactive 5-arylcarboximidamidopyrazolo[3,4-c]pyridines: Synthesis, cytotoxic activity, mechanistic investigation and structure-activity relationships” (Eur J Med Chem, 2021)
